Legend:
COS-7 = test: CyclicAMP production in untransfected COS-7 cell control; assay type: functional
Procedure, shortened: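 Non-transfected COS-7 cells grown in DMEM/10% FBS at 37 °C, 5% CO2. Preincubated 30 min at 37 °C in serum-free DMEM/25 mM HEPES pH 7.5, then given 10 μM compound plus 0.24 mM IBMX and 0.1 μM propranolol for 20 min. cAMP in cold 5% TCA extract quantified by RIA, pmol/min/well.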

Bos taurus [1] = species on record: Bos taurus; test: Oxidation was assessed indirectly by measuring bovine serum albumin (BSA) thiol protection from the formation of thiobarbituric acid reactive substances (TBARs) by TBARs test at 100 uM; assay type: functional
[2] = target: Beta-3 adrenergic receptor (Homo sapiens) (UniProt P13945); test: Beta adrenergic activity as cAMP production in human Beta3 adrenergic receptor expressing COS-7 cells with propranolol; assay type: functional, cell-based
Chain of Beta-3 adrenergic receptor (Homo sapiens) (P13945 whole entry, looked up): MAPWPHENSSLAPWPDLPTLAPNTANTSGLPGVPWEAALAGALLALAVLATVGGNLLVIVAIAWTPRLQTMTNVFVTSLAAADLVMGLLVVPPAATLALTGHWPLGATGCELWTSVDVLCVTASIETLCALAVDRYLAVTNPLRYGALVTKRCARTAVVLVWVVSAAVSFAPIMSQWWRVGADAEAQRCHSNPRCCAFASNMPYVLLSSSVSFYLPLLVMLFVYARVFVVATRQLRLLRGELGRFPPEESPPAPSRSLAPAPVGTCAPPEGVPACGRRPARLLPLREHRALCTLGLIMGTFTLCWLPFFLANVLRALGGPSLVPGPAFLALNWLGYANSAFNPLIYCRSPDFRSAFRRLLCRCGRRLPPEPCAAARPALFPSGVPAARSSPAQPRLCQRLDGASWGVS
Procedure, shortened: (§1)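 COS-7 cells in DMEM/10% FBS at 37 °C, 5% CO2, lipofected with human β3-receptor plasmid at 70-80% confluence, then grown 24 h. Cells preincubated 30 min at 37 °C in serum-free DMEM/25 mM HEPES pH 7.5, then exposed 20 min to 10 μM compound with 0.24 mM IBMX, with or without 0.1 μM propranolol. cAMP in TCA extract measured by RIA, expressed as pmol/min/well.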

Bos taurus [3] = species on record: Bos taurus; test: Oxidation was assessed indirectly by measuring bovine serum albumin (BSA) thiol protection from the formation of thiobarbituric acid reactive substances (TBARs) by TBARs test at 10 uM; assay type: functional
[4] = target: Beta-3 adrenergic receptor (Homo sapiens) (UniProt P13945); test: Beta adrenergic activity was determined by measuring cAMP production on human Beta3 adrenergic transfected COS-7 cells; assay type: functional, cell-based; procedure, shortened: as §1
Bos taurus [5] = species on record: Bos taurus; test: Oxidation was assessed indirectly by measuring bovine serum albumin (BSA) thiol protection from the formation of thiobarbituric acid reactive substances (TBARs) by TBARs test at 500 uM; assay type: functional
Procedure, shortened: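 Plasma lipid peroxidation induced by Fenton-generated hydroxyl radicals (Fe2+/H2O2), with compound at the stated concentration. Thiobarbituric acid reactive substances quantified. Expressed as % protection relative to Trolox. Mean ± SEM, three experiments, ANOVA (p < 0.05).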

Bos taurus [6] = species on record: Bos taurus; test: Oxidation was assessed indirectly by measuring bovine serum albumin (BSA) thiol protection by using Ellman''s test at 1 mM; assay type: functional
Procedure, shortened: (§2)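 Hydroxyl radicals from Fenton reaction (Fe2+/H2O2) oxidize BSA. Remaining thiols measured by Ellman's test. Compound present at the stated concentration. Reported as % protection relative to Trolox. Mean ± SEM of three experiments, ANOVA (p < 0.05).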

Bos taurus [7] = species on record: Bos taurus; test: Oxidation was assessed indirectly by measuring bovine serum albumin (BSA) thiol protection by using Ellman''s test at 500 uM; assay type: functional; procedure, shortened: as §2
Bos taurus [8] = species on record: Bos taurus; test: Oxidation was assessed indirectly by measuring bovine serum albumin(BSA) thiol protection from the formation of thiobarbituric acid reactive substances (TBARs) by TBARs test at 100 uM; assay type: functional
Bos taurus [9] = species on record: Bos taurus; test: Oxidation was assessed indirectly by measuring bovine serum albumin thiol protection by using Ellman''s test at 500 uM; assay type: functional; procedure, shortened: as §2
Bos taurus [10] = species on record: Bos taurus; test: Oxidation was assessed indirectly by measuring bovine serum albumin(BSA) thiol protection from the formation of thiobarbituric acid reactive substances (TBARs) by TBARs test at 500 uM; assay type: functional
Bos taurus [11] = species on record: Bos taurus; test: Oxidation was assessed indirectly by measuring bovine serum albumin thiol protection by using Ellman''s test at 1 mM; assay type: functional; procedure, shortened: as §2
Bos taurus [12] = species on record: Bos taurus; test: Oxidation was assessed indirectly by measuring bovine serum albumin(BSA) thiol protection from the formation of thiobarbituric acid reactive substances (TBARs) by TBARs test at 10 uM; assay type: functional

| SMILES | cAMP production (COS-7) | Protection (Bos taurus [1]) | cAMP production (pM min-1 well-1) [2] | Protection (Bos taurus [3]) | cAMP production (pM min-1 well-1) [4] | Protection (Bos taurus [5]) | Protection (Bos taurus [9]) | Protection (Bos taurus [11]) | further results |
| --- | --- | --- | --- | --- | --- | --- | --- | --- | --- |
| CC(C)(C)c1cc(CCCOc2ccc(NCC(O)COc3cccc4cnccc34)cc2)cc(C(C)(C)C)c1O (stereo not given) | 24.9 pmol/min/well | 32.8% | 76.3 | 43.6% | 130 | 49.3% |  |  |  |
| Cc1c(C)c2c(c(C)c1O)CCC(C)(COc1ccc(NCC(O)COc3ccc4ccncc4c3)cc1)O2 (stereo not given) | 33 pmol/min/well |  | 33.2 |  |  |  |  |  |  |
| CC(C)(C)c1cc(CCCOc2ccc(NCC(O)COc3cccc4ncccc34)cc2)cc(C(C)(C)C)c1O (stereo not given) | 21.6 pmol/min/well | 33.3% |  | 30.3% |  | 50.4% |  |  | Protection (Bos taurus [6]): 120.3%; Protection (Bos taurus [7]): 47.3% |
| CC(C)(C)c1cc(CCCOc2ccc(NCC(O)COc3ccc4ccncc4c3)cc2)cc(C(C)(C)C)c1O (stereo not given) | 26.9 pmol/min/well |  | 23.9 |  |  |  |  |  |  |
| COc1ccccc1OCCNCC(O)COc1cccc2[nH]c3ccccc3c12 (stereo not given) [CARVEDILOL] |  |  |  | 1% |  |  | 20% | -88.6% | Protection (Bos taurus [8]): -0.6%; Protection (Bos taurus [10]): 6.2% |
| Cc1c(C)c2c(c(C)c1O)CCC(C)(C(=O)O)O2 (stereo not given) [TROLOX] |  |  |  | -21.4% |  |  | 31.4% | 75.2% | Protection (Bos taurus [8]): 7.6%; Protection (Bos taurus [10]): 64.8% |
| CC(C)(C)c1cc(CCCOc2ccc(NCC(O)COc3ccc4cccnc4c3)cc2)cc(C(C)(C)C)c1O (stereo not given) | 23.3 pmol/min/well |  | 21.4 |  | 97.4 |  |  |  |  |
| Cc1c(C)c2c(c(C)c1O)CCC(C)(COc1ccc(NCC(O)COc3cccc4ncccc34)cc1)O2 (stereo not given) | 26.8 pmol/min/well |  | 28.6 |  | 103 |  | 49.2% | 82.9% | Protection (Bos taurus [8]): 64.6%; Protection (Bos taurus [12]): 37.8%; Protection (Bos taurus [10]): 78.2% |
| Cc1c(C)c2c(c(C)c1O)CCC(C)(COc1ccc(NCC(O)COc3cccc4cnccc34)cc1)O2 (stereo not given) | 28.7 pmol/min/well | 49.3% | 41.6 | 39.4% | 142 | 94.4% | 54.8% | 115.2% |  |
| Cc1c(C)c2c(c(C)c1O)CCC(C)(COc1ccc(NCC(O)COc3cccc4[nH]c5ncccc5c34)cc1)O2 (stereo not given) |  | 53.6% |  | 44.3% |  | 75.5% |  |  |  |
| Cc1c(C)c2c(c(C)c1O)CCC(C)(COc1ccc(NCC(O)COc3cccc4[nH]c5ccccc5c34)cc1)O2 (stereo not given) | 31.5 pmol/min/well |  | 22.3 |  |  |  |  |  |  |
